Screens as filed in PubChem BioAssay.
miR-122 sensor: miR-122 inhibition in Huh7 cells | Huh7 miR-122 Renilla luciferase sensor, 48 h; neutral wells = 0, positive control = 100 | activation (reporter increase), % at 12.5 µM | hit rate 0.3% among 340,000 | AID 602342;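 active = mean replicate activation score at least 90 and every replicate individually at or above 90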;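 note: higher luciferase means less miR-122 activity so hits act as miR-122 inhibitors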
697 NFkB inh: lowers PMA/ionomycin-induced NF-kB signal in 697 B cells; 697 B-cell NF-kB luciferase reporter, 16 h; inhibition, % at 4 µM; hit rate 0.33% among 330,000; in the data active = inhibition above about 35%
NR2E3 ag-1: agonists of human nuclear receptor NR2E3; GST-NR2E3/biotin-RetCOR TR-FRET, 1536-well; inhibition of corepressor binding, % at 4.78 µM; hit rate 0.12% among 320,000; AID 2300;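 active = percent inhibition above the cutoff of mean plus 3 SD of all tested compounds, set per screening campaign, cut at about 20% in these data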
Target sequence (Q9Y5X4 whole entry, looked up): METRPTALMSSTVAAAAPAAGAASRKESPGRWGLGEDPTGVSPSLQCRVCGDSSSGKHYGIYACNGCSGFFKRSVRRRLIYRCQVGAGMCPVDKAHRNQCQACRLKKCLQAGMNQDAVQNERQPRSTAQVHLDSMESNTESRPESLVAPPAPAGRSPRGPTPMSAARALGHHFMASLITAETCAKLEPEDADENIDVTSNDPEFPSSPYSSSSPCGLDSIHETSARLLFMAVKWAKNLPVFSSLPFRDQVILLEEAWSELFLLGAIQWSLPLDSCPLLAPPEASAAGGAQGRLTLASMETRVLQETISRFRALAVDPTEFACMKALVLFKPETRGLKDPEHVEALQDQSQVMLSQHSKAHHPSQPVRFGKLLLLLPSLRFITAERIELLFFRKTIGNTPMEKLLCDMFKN
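system = GST-tagged NR2E3 plus biotinylated RetCOR corepressor | input = 1.35 nM GST-NR2E3 | also added = 7 nM biotin-RetCOR | schedule = 5 h incubation at 4 °C | measured by = TR-FRET with europium anti-GST and streptavidin-D2, 340 nm excitation | read-out = percent loss of FRET ratio relative to control wells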
NR2E3 ag-2: activates human NR2E3 receptor; AID 602229; inhibition of corepressor binding, % at 3.98 µM; CHO-S Gal4-NCOR/VP16-NR2E3 two-hybrid, luciferase; hit rate 0.35% among 360,000; Q9Y5X4;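 active = inhibition above the mean of all tested compounds plus 3 SD, cut at about 70% in these data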;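 note: higher means lower luciferase signal from less NR2E3 corepressor binding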
FGF22 binding: FGF22 (human) thermal shift binding. recombinant FGF22 thermal shift, SYPRO orange fluorescence; percent of sucrose octasulfate shift, DMSO zero. hit rate 1.5% among 340,000. activity (Tm shift, normalised), % at 9.99 µM. Q9HCT0;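 active = mean Tm shift, scaled 0 neutral to 100 positive control, at about 1.3% or above, every replicate too, limit read from the data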
Target sequence (Q9HCT0 whole entry, looked up): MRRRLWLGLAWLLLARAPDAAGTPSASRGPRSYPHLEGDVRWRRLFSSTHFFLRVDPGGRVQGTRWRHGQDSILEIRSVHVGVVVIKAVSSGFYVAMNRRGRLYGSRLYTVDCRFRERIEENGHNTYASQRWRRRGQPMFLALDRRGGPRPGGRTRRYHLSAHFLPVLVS
Jurkat NFkB inh: inhibitors of the PMA/ionomycin-induced NF-kB reporter in Jurkat cells | PMA/ionomycin-induced NF-kB luciferase reporter, luminescence | inhibition, % at 4 µM | hit rate 0.53% among 330,000 | AID 435003; in the data active = inhibition above about 50%
Hits are given with their value. A selection: hits, their analogues and other compounds. The true share with any hit is near 2.2%.

Screening Cc1ccc(Cn2c(=O)sc3ccccc3c2=O)cc1 returned miR-122 sensor inactive, 697 NFkB inh inactive, NR2E3 ag-1 inactive, NR2E3 ag-2 inactive and Jurkat NFkB inh inactive.
For COc1cccc(-c2cnc3c(c2)C(=O)N([C@H](C)CO)C[C@@H](C)[C@@H](CN(C)C(=O)CN(C)C)O3)c1 the results were miR-122 sensor inactive and FGF22 binding inactive.
For COc1ccc(NC(=O)N(C)C[C@H]2Oc3ccc(NC(=O)Cc4cn(C)c5ccccc45)cc3CC(=O)N([C@H](C)CO)C[C@H]2C)cc1 the results were miR-122 sensor inactive and FGF22 binding inactive.
C[C@H]1[C@H](C)CC[C@]2(C(=O)O)CC[C@]3(C)C(=CC[C@@H]4[C@@]5(C)C[C@@H](O)[C@H](O)C(C)(C)[C@@H]5CC[C@]43C)[C@H]12 was read as miR-122 sensor inactive, 697 NFkB inh inactive, NR2E3 ag-1 inactive, NR2E3 ag-2 94 and Jurkat NFkB inh inactive.
For CC(C)(C)[C@@H]1C=C(C(=O)N2CCCC2)O[C@H](OCc2ccc(CO)cc2)C1 the results were FGF22 binding inactive.
COc1ccccc1/C=C/C(=O)/C=C/c1ccccc1O was read as miR-122 sensor 126, NR2E3 ag-2 inactive and FGF22 binding inactive.
For Cc1ccc(C(F)(F)F)cc1NC(N)=S the results were 697 NFkB inh inactive, NR2E3 ag-1 inactive, NR2E3 ag-2 inactive, FGF22 binding 44.1 and Jurkat NFkB inh inactive.
For COc1ccc(S(=O)(=O)Nc2cc3c4c(c2)CCC(=O)N4CCC3)cc1 the results were miR-122 sensor inactive, 697 NFkB inh inactive, NR2E3 ag-1 inactive, NR2E3 ag-2 inactive, FGF22 binding inactive and Jurkat NFkB inh inactive.
Screening COc1ccc(S(=O)(=O)Nc2ccc(S(=O)(=O)N3CCOCC3)cc2)cc1 returned miR-122 sensor 160, 697 NFkB inh inactive, NR2E3 ag-1 inactive, NR2E3 ag-2 inactive and Jurkat NFkB inh inactive.
Screening COc1ccc(Cl)c(Cn2c(NCc3ccco3)nc3c2c(=O)n(C)c(=O)n3C)c1 returned miR-122 sensor inactive, 697 NFkB inh inactive, NR2E3 ag-1 inactive, NR2E3 ag-2 72 and Jurkat NFkB inh inactive.
`CCOC(=O)NNS(=O)(=O)c1cc(Br)ccc1Br` gave miR-122 sensor inactive, 697 NFkB inh inactive, NR2E3 ag-1 inactive, NR2E3 ag-2 inactive, FGF22 binding 43 and Jurkat NFkB inh inactive.
O=C(OCC(=O)N1CCN(C(=O)c2ccco2)CC1)c1cc(S(=O)(=O)Nc2ccc(Cl)cc2)ccc1O was read as 697 NFkB inh inactive, NR2E3 ag-1 inactive, NR2E3 ag-2 inactive, FGF22 binding inactive and Jurkat NFkB inh inactive.
`O=C(CN1CC(=O)Nc2ccccc21)NCCc1ccc(Cl)cc1Cl` gave 697 NFkB inh inactive, NR2E3 ag-1 inactive, NR2E3 ag-2 inactive, FGF22 binding 44 and Jurkat NFkB inh inactive.
For CC1CCCC(NC(=O)COC(=O)[C@@H](NC(=O)c2ccco2)C(C)C)C1C (some centres not stated) the results were 697 NFkB inh inactive, NR2E3 ag-1 inactive, NR2E3 ag-2 inactive, FGF22 binding 45 and Jurkat NFkB inh inactive.
For N#Cc1cccn1-c1nccs1 the results were 697 NFkB inh inactive, NR2E3 ag-1 inactive, NR2E3 ag-2 inactive, FGF22 binding 43.3 and Jurkat NFkB inh inactive.
CCOC(=O)C1CCN(S(=O)(=O)c2ccc(C(C)(C)C)cc2)CC1 was read as 697 NFkB inh inactive, NR2E3 ag-1 inactive, NR2E3 ag-2 inactive, FGF22 binding 43 and Jurkat NFkB inh inactive.
For COc1cccc(CNC(=O)C2CCN(S(=O)(=O)c3ccc(-n4cnnn4)cc3)CC2)c1 the results were miR-122 sensor inactive, 697 NFkB inh inactive, NR2E3 ag-1 inactive, NR2E3 ag-2 inactive, FGF22 binding 43 and Jurkat NFkB inh inactive.
For C/C(CC(=O)Nc1ccc(Cl)cc1Cl)=N\NC(=O)c1ccncc1 the results were 697 NFkB inh inactive, NR2E3 ag-1 inactive, NR2E3 ag-2 inactive, FGF22 binding inactive and Jurkat NFkB inh inactive.
Cn1c(N)c(C(=O)COC(=O)C2CCCC2)c(=O)n(C)c1=O was read as 697 NFkB inh inactive, NR2E3 ag-1 inactive, NR2E3 ag-2 inactive, FGF22 binding 43.1 and Jurkat NFkB inh inactive.
Screening Cn1ccnc1Sc1ccccc1[N+](=O)[O-] returned miR-122 sensor inactive, 697 NFkB inh inactive, NR2E3 ag-1 inactive, NR2E3 ag-2 inactive, FGF22 binding 43 and Jurkat NFkB inh inactive.
Cc1cccc(NC(=S)NC(=O)c2oc3ccccc3c2C)n1 was read as miR-122 sensor inactive, 697 NFkB inh inactive, NR2E3 ag-1 inactive, NR2E3 ag-2 inactive, FGF22 binding 43.2 and Jurkat NFkB inh inactive.
C[C@@H]1CCCCO[C@H](CN(C)C(=O)Nc2ccc3c(c2)OCO3)[C@H](C)CN([C@H](C)CO)C(=O)c2cc(NC(=O)Nc3ccc(F)cc3)ccc2O1 was read as miR-122 sensor inactive and FGF22 binding inactive.
For O=C(COC(=O)/C=C/c1cccc([N+](=O)[O-])c1)NCc1ccco1 the results were 697 NFkB inh inactive, NR2E3 ag-1 inactive, NR2E3 ag-2 inactive, FGF22 binding inactive and Jurkat NFkB inh inactive.
Screening CCc1ccc(S(=O)(=O)Nc2ccc(O)c3c(=O)cc(-c4ccccc4Cl)oc23)cc1 returned miR-122 sensor inactive, 697 NFkB inh inactive, NR2E3 ag-1 inactive, NR2E3 ag-2 inactive, FGF22 binding 18.7 and Jurkat NFkB inh inactive.
COc1ccccc1NS(=O)(=O)c1cc(NC(=S)NCC2CCCO2)ccc1C (configuration not stated) was read as miR-122 sensor 99, 697 NFkB inh inactive, NR2E3 ag-1 inactive, NR2E3 ag-2 inactive, FGF22 binding inactive and Jurkat NFkB inh inactive.
For CCCN1CCN(c2ccc([N+](=O)[O-])cc2C#N)CC1 the results were miR-122 sensor inactive, 697 NFkB inh inactive, NR2E3 ag-1 inactive, NR2E3 ag-2 inactive, FGF22 binding 43 and Jurkat NFkB inh inactive.
CO[C@@H]1CN(C)C(=O)c2ccc(NC(C)=O)cc2OC[C@@H](C)N(Cc2ccncc2)C[C@H]1C was read as miR-122 sensor inactive.
Screening CN(C)/C=C/C(=O)c1ccc(Cl)s1 returned miR-122 sensor inactive, 697 NFkB inh inactive, NR2E3 ag-1 inactive, NR2E3 ag-2 inactive, FGF22 binding 45 and Jurkat NFkB inh inactive.
CC(NC(=O)CN(C)S(=O)(=O)c1cnc[nH]1)c1ccccc1 (configuration not stated) was read as 697 NFkB inh inactive, NR2E3 ag-1 inactive, NR2E3 ag-2 inactive, FGF22 binding 44 and Jurkat NFkB inh inactive.
`CCc1ccc(OCC(=O)NN2Cc3ccccc3C2=N)cc1` gave miR-122 sensor inactive, 697 NFkB inh inactive, NR2E3 ag-1 inactive, NR2E3 ag-2 inactive, FGF22 binding 43.3 and Jurkat NFkB inh inactive.
For CC(=O)Nc1nc(C)c(-c2csc(Nc3ccc(O)cc3)n2)s1 the results were miR-122 sensor inactive, 697 NFkB inh inactive, NR2E3 ag-1 inactive, NR2E3 ag-2 inactive and Jurkat NFkB inh inactive.
For CC1CCc2c(sc3ncn(Cc4ccc(C(=O)O)cc4)c(=O)c23)C1 (configuration not stated) the results were miR-122 sensor inactive, 697 NFkB inh inactive, NR2E3 ag-1 inactive, NR2E3 ag-2 inactive, FGF22 binding 43 and Jurkat NFkB inh inactive.
For COc1ccc(NC(=O)C(c2ccccc2)c2ccccc2)cn1 the results were 697 NFkB inh inactive, NR2E3 ag-1 inactive, NR2E3 ag-2 inactive, FGF22 binding 43.2 and Jurkat NFkB inh inactive.
